BindingDB's records for doi:10.1021/ml5002486 (National Institute of Diabetes and Digestive and Kidney …, 2014)

Columns and labels:
[1] = target: T1, Adenosine receptor A2a (Homo sapiens, UniProt P29274); experiment: Displacement of [3H]4-[2-[7-amino-2-(2-furyl)-1,2,4-triazolo[1,5-a][1,3,5]triazin-5-yl-amino]ethylphenol from wild type human adenosine A2a receptor expressed in COS-7 cells assessed as radioligand Kd compound preincubated for 30 mins
How it was run: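 WT, K150A or K153A human A2A receptor was transiently transfected into COS-7 cells. Membranes were preincubated with or without compound, then washed. Saturation binding used antagonist radioligand [3H]7, with nonspecific binding defined by 10 μM NECA. Kd (nM) and Bmax (pmol/mg protein) were derived from the saturation curves.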
Target sequence in this assay (P29274 whole entry): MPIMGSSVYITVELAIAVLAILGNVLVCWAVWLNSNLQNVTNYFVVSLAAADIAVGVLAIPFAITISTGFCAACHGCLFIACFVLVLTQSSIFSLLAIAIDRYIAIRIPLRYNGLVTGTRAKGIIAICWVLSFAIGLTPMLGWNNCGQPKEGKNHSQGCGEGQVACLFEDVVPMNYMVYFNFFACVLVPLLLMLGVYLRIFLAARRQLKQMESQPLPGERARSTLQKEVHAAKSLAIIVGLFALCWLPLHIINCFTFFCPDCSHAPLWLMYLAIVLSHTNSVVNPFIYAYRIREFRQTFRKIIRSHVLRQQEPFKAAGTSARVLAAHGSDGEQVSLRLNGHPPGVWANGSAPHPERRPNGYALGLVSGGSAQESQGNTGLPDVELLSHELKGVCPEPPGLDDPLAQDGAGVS

[2] = target: T1, Adenosine receptor A2a; experiment: Displacement of [3H]4-[2-[7-amino-2-(2-furyl)-1,2,4-triazolo[1,5-a][1,3,5]triazin-5-yl-amino]ethylphenol from human adenosine A2a receptor K150A mutant expressed in COS-7 cells assessed as radioligand Kd compound preincubated for 30 mins
Target sequence in this assay (P29274 whole entry, looked up): as the sequence (P29274 whole entry) above

[3] = target: T1, Adenosine receptor A2a; experiment: Displacement of [3H]4-[2-[7-amino-2-(2-furyl)-1,2,4-triazolo[1,5-a][1,3,5]triazin-5-yl-amino]ethylphenol from wild type human adenosine A2a receptor expressed in HEK293 cells assessed as radioligand Kd compound preincubated for 30 mins
Target sequence in this assay (P29274 whole entry): as above

SMILES | Kd [1] | Kd [2] | Kd [3]
CCNC(=O)[C@H]1O[C@@H](n2cnc3c(N)nc(NCCc4ccc(CCC(=O)Nc5ccc(OC(C)=O)c([N+](=O)[O-])c5)cc4)nc32)[C@H](O)[C@@H]1O | 2.2 nM | 3.17 nM | 5 nM
CCNC(=O)[C@H]1O[C@@H](n2cnc3c(N)nc(NCCc4ccc(CCC(=O)Nc5ccc(OC(=O)CCCCN=[N+]=[N-])c([N+](=O)[O-])c5)cc4)nc32)[C@H](O)[C@@H]1O | – | – | 3.2 nM
